A selection: hits, their analogues and other compounds. The true share with any hit is near 2.2%.
NR2E3 ag-1 = NR2E3 agonists in two-hybrid cells, primary screen, cell-based, luminescence, CHO-S, Gal4-NCOR/VP16-NR2E3; inhibition of corepressor binding, % at 3.98 µM; 360,000 compounds, 0.35% hits; luciferase;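 active = inhibition above the mean of all tested compounds plus 3 SD, cut at about 70% in these data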;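 also: 0% = DMSO with NR2E3 transfected cells and 100% = cells lacking NR2E3 construct; higher means lower luciferase signal from less NR2E3 corepressor binding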
Target sequence (Q9Y5X4 whole entry, looked up, the tested form may be a part): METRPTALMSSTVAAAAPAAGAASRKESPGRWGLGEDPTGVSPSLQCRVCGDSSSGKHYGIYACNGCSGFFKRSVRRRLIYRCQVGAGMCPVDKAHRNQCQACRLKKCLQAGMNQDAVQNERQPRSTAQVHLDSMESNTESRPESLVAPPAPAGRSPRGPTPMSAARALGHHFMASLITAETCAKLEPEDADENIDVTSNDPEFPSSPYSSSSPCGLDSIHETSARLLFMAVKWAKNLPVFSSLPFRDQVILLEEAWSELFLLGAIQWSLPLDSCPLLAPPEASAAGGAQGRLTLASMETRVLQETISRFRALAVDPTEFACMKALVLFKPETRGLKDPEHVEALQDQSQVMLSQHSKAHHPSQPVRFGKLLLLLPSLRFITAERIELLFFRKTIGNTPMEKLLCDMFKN
COUP-TFII inh = NR2F2 transcriptional activity inhibitors, primary screen, cell-based, luciferase reporter, HEK293T, luminescence. 370,000 compounds, 0.7% hits. AID 686940, 2013. HEK293T NGFI-A luciferase reporter. inhibition, % at 8.6 µM. COUP transcription factor 2 (Homo sapiens), P24468;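 active = inhibition above a per-plate cutoff, mean inhibition of test wells between control levels plus 3 SD, cut at about 38% in these data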;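 also: cells cotransfected with COUP-TFII expression vector driving the NGFI-A reporter; 0% = median of COUP-TF2 test wells and 100% = reporter-only cells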
SMARCA2 act = SMARCA2 (BRM) function activators, primary screen, cell-based, luminescence, high throughput | 370,000 compounds, 1% hits | AID 652017, 2013 | activation, % at 9.1 µM | MG213 cells, MMTV-luciferase reporter, dexamethasone, overnight; in the data active = activation above about 7.8%;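 also: 0% = vehicle wells and 100% = reference activator wells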
NR2E3 ag-2 = inhibitors of NR2E3-RetCOR corepressor binding, primary screen, NR2E3 agonist project, biochemical, TR-FRET, GST-NR2E3, biotin-RetCOR | 1536-well | inhibition of corepressor binding, % at 4.78 µM | 320,000 compounds, 0.12% hits | AID 2300, 2010;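 active = percent inhibition above the cutoff of mean plus 3 SD of all tested compounds, set per screening campaign, cut at about 20% in these data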;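 also: 0% = DMSO wells and 100% = biotin wells as full block of FRET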
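system = GST-tagged NR2E3 plus biotinylated RetCOR corepressor | input = 1.35 nM GST-NR2E3 | also added = 7 nM biotin-RetCOR | schedule = 5 h incubation at 4 °C | measured by = TR-FRET with europium anti-GST and streptavidin-D2, 340 nm excitation | read-out = percent loss of FRET ratio relative to control wells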
GalR3 antag = GalR3 antagonists in HEK293 cells, primary screen, cell-based, fluorescence readout | Galanin receptor type 3 (Homo sapiens), O60755 | HEK293 GalR3-CNG cAMP membrane potential fluorescence; galR3 body fused to GalR1 C-terminus | inhibition, % at 3 µM | 360,000 compounds, 0.44% hits;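 active = inhibition above the screen-wide average plus 3 SD, cut at about 13% in these data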;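 also: forskolin and galanin both at EC90 stimulate the cells; cAMP rise reported by CNG channel membrane potential dye signal; 0% = forskolin plus galanin with DMSO and 100% = forskolin alone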
VP16 Luc counter = Gal4-VP16 luciferase reporter inhibitors, counter-screen for COUP-TFII antagonist project, cell-based, luminescence, HEK293; 2,500 compounds, 25% hits; shares compounds with COUP-TFII inh; inhibition, % at 8.5 µM; in the data active = inhibition above about 13%
NR2F2 inh conf = NR2F2 transcriptional activity inhibitors, confirmation, cell-based, luciferase reporter, HEK293, triplicate; inhibition, % at 8.5 µM; HEK293 NGFI-A luciferase reporter, luminescence; 2,500 compounds, 45% hits; shares compounds with COUP-TFII inh;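 active = mean inhibition over three repeats above a set limit taken from the earlier primary screen, cut at about 38% in these data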;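 also: 100% = cells given the luciferase reporter alone without the COUP-TF2 vector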
Numbers without * were called inactive.

Screening COc1ccc(OCCN2CCN(S(=O)(=O)c3ccccc3C(F)(F)F)CC2)cc1 returned NR2E3 ag-1 4, COUP-TFII inh 41*, SMARCA2 act -5, NR2E3 ag-2 1, GalR3 antag -5, VP16 Luc counter 0 and NR2F2 inh conf 9.
For OC1(Cc2ccccc2)CCN(c2ncnc3sccc23)CC1 the results were COUP-TFII inh 71*, VP16 Luc counter -1 and NR2F2 inh conf 62*.
Cc1ccc(C(=O)N2CCN(c3ccc(NC(=O)c4ccc5c(c4)OCCO5)cc3)CC2)cc1 was read as NR2E3 ag-1 2, COUP-TFII inh 13, SMARCA2 act -3, NR2E3 ag-2 -5 and GalR3 antag -5.
Screening COc1cc2c(cc1OC)C(c1ccc(-c3ccc(Cl)c(Cl)c3)o1)=NCC2 returned NR2E3 ag-1 22, COUP-TFII inh 51*, SMARCA2 act -2, NR2E3 ag-2 0, GalR3 antag -1, VP16 Luc counter 9 and NR2F2 inh conf 46*.
Screening Cc1cc(C(=O)O[C@@H]2CCC[C@@]3(C(=O)N(Cc4ccccc4)c4ccccc43)[C@H]2NC(=O)CCc2ccccc2)no1 returned COUP-TFII inh -5 and SMARCA2 act 0.
`O=C(O)CCC(=O)Nc1nnc(C(F)(F)F)s1` gave NR2E3 ag-1 4, COUP-TFII inh 26, SMARCA2 act -1, NR2E3 ag-2 -2 and GalR3 antag 0.
For O=Cc1s/c(=N\S(=O)(=O)c2ccccc2)n(CCCCl)c1Cl the results were NR2E3 ag-1 -12, COUP-TFII inh 60*, SMARCA2 act -12, GalR3 antag -6, VP16 Luc counter 62* and NR2F2 inh conf 46*.
Screening CCc1ccc(-c2nc(CN3CCC(C(=O)N4CCN(c5ccccc5)CC4)CC3)c(C)o2)cc1 returned NR2E3 ag-1 29, COUP-TFII inh 42*, SMARCA2 act -2, NR2E3 ag-2 0, GalR3 antag -7, VP16 Luc counter 6 and NR2F2 inh conf 15.
Screening CN(CCc1ccccc1)C(=O)c1ccc(NC(=O)Cc2ccc(NC(=O)C3CCCN(C(=O)CCc4ccccc4)C3)cc2)cc1 (stereo not drawn) returned NR2E3 ag-1 -31, COUP-TFII inh 73*, SMARCA2 act -7, GalR3 antag -8, VP16 Luc counter 3 and NR2F2 inh conf 72*.
Screening O=C(NC1CCCCN(Cc2cccc(C(F)(F)F)c2)C1=O)C1C2CC3CC(C2)CC1C3 (stereo not drawn) returned COUP-TFII inh 17 and SMARCA2 act -1.
For Cc1cc(C(=O)COC(=O)c2ccccc2NCCO)c(C)n1CC1CCCO1 (stereo not drawn) the results were NR2E3 ag-1 13, COUP-TFII inh 44*, SMARCA2 act -3, NR2E3 ag-2 1, GalR3 antag -2, VP16 Luc counter -98 and NR2F2 inh conf -7.
Screening CCOc1ccc(-c2ccc(SCc3ccccn3)nn2)cc1 returned NR2E3 ag-1 -56, COUP-TFII inh -52, SMARCA2 act 0, NR2E3 ag-2 -1 and GalR3 antag -3.
Screening O=C(NCc1ccccc1)C(c1ccc(F)cc1)N(C(=O)c1csnn1)c1ccccc1 (stereo not drawn) returned NR2E3 ag-1 21, COUP-TFII inh -2, SMARCA2 act -1, NR2E3 ag-2 0 and GalR3 antag -5.

Assay outcomes (PubChem)
